Results on 16 compounds are retold here after ChEMBL document CHEMBL4270537, “Design and biological evaluation of novel triaryl pyrazoline derivatives with dioxane moiety for selective BRAFV600E inhibition” (Eur J Med Chem, 2018).

pIC50: −log10 of the molar value. The source made the active and inactive calls. No cut-off for these calls is given here.

The target in data set [1] is Serine/threonine-protein kinase B-raf (Mus musculus, UniProt P28028, V600E). Description: Inhibition of mouse full length GST-tagged BRAF V600E mutant using recombinant human full length N-terminal His-tagged MEK1 as substrate preincubated for 1 hr followed by substrate addition measured after 25 mins.
Chain of Serine/threonine-protein kinase B-raf (Mus musculus, UniProt P28028, V600E) (P28028 whole entry, looked up, stated change not applied): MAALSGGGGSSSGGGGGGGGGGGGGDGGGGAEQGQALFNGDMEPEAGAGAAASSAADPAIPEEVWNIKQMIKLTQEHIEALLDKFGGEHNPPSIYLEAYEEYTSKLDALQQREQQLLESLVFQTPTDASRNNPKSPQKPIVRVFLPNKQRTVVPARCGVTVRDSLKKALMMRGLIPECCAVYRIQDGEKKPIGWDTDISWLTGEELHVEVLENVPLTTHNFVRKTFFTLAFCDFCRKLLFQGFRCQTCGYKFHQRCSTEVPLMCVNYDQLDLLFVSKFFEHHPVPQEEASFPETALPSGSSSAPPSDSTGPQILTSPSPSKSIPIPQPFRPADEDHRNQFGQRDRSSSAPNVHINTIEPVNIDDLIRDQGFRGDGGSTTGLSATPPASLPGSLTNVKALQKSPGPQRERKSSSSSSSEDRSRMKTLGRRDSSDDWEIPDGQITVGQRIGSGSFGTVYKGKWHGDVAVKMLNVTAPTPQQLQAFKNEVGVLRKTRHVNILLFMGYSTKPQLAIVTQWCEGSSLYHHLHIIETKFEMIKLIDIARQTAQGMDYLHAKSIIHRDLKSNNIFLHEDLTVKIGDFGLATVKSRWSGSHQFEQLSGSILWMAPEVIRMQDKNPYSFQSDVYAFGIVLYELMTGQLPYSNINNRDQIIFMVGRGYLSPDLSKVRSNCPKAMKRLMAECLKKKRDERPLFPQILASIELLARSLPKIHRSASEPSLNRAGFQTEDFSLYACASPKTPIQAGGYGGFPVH
Data set [2] addresses Serine/threonine-protein kinase B-raf (Homo sapiens, UniProt P15056). Description: Inhibition of recombinant human full length GST-tagged wild type BRAF expressed in baculovirus expression system using recombinant human full length N-terminal His-tagged MEK1 as substrate preincubated for 1 hr followed by substrate addition measured after 25 mins.
Data set [3] deals with A-375. The data set is described as follows: Antiproliferative activity against human A375 cells after 48 hrs by MTT assay. It is filed as functional. Conditions: A-375, 48 h. The gist of the method:
(§1)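 MTT reduction assay. Cell lines grown to log phase in DMEM with 10% FBS (A375 in DMEM with sodium pyruvate added), seeded at 10⁴ cells/well in 96-well plates. Three replicate wells per concentration, each assay run three times, GI50 averaged.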

The test system of data set [4] is WM 266-4. Description: Antiproliferative activity against human WM266.4 cells after 48 hrs by MTT assay. It is filed as functional. Particulars: WM 266-4, 48 h. The gist of the method:
as §1
(In general: Tetrazolium assays rely on reduction of a dye to a coloured formazan, in cell work by metabolically active cells.)

The nature of data set [5]: Antiproliferative activity against human WM1361 cells after 48 hrs by MTT assay. It is filed as functional. Conditions: WM1361, 48 h. An outline of the steps: as §1
The subject of data set [6] is HT-29. Description: Antiproliferative activity against human HT-29 cells after 48 hrs by MTT assay. Type of data set: functional. Conditions: HT-29, 48 h. The gist of the method:
as §1

The subject of data set [7] is HCT-116. Description: Antiproliferative activity against human HCT116 cells after 48 hrs by MTT assay. It is filed as functional. Particulars: HCT-116, 48 h. An outline of the steps:
as §1

Data set [8] concerns the target RAF proto-oncogene serine/threonine-protein kinase (Homo sapiens, UniProt P04049, Y340D/Y341D). Description: Inhibition of recombinant human GST-tagged c-RAF (306 to 648 residues) Y340D/Y341D mutant expressed in baculovirus expression system using recombinant human full length N-terminal His-tagged MEK1 as substrate preincubated for 1 hr followed by substrate addition measured after 25 mins.

Data set [9] is described as follows: Cytotoxicity against HEK293T cells assessed as decrease in cell viability after 48 hrs by MTT assay. It is filed as cell-based, HEK-293T. Conditions: human. An outline of the steps:
as §1

Data set [10] in a line: Cytotoxicity against human LO2 cells assessed as decrease in cell viability after 48 hrs by MTT assay. It is filed as cell-based, L02. The gist of the method: as §1
The target in data set [11] is Dual specificity mitogen-activated protein kinase kinase; MEK1/2 (Homo sapiens, UniProt P36507+Q02750). The data set is described as follows: Inhibition of MEK1/2 (unknown origin). Type of data set: protein assay.
The target of data set [12] is Mitogen-activated protein kinase 8 (Homo sapiens, UniProt P45983). The data set is described as follows: Inhibition of N-terminal flag-tagged JNK1 (unknown origin) expressed in baculovirus expression system after 60 mins in presence of [gamma-32P]ATP by topcount scintillation method. An outline of the steps: (§2)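 Baculovirus-expressed N-terminal FLAG-tagged kinases in 25 mM HEPES pH 7.5, 10 mM Mg acetate, 1 mM DTT, 0.5 µM ATP plus [γ-³²P]ATP, 50 µL. p38α: 100 ng enzyme, MBP substrate. JNK1: 10 ng enzyme, 1 µg c-Jun. Compound and enzyme preincubated 5 min, ATP started the reaction, 60 min at 30 °C. Stopped with 10% TCA, filtered, washed with 3% phosphoric acid, counted by TopCount.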
Chain of Mitogen-activated protein kinase 8 (P45983 whole entry): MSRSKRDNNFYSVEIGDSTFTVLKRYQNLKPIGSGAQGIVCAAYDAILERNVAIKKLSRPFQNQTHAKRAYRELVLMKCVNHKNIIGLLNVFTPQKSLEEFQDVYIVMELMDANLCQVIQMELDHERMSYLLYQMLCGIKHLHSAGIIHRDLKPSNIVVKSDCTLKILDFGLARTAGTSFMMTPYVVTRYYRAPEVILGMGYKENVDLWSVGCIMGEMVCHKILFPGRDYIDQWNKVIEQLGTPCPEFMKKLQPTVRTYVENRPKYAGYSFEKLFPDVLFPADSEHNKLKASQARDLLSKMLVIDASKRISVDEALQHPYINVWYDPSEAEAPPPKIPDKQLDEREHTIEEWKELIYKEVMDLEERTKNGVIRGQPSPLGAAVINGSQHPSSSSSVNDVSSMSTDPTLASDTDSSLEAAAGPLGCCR

In data set [13] the target is Mitogen-activated protein kinase 14 (Homo sapiens, UniProt Q16539). Description: Inhibition of N-terminal flag-tagged p38alpha (unknown origin) expressed in baculovirus expression system using MBP as substrate preincubated for 5 mins followed by substrate addition measured after 60 mins in presence of [gamma-32P]ATP by topcount scintillation method. An outline of the steps:
as §2

Data set [14] has as its system Serine/threonine-protein kinase B-raf (Homo sapiens), P15056 [V600E]. The data set is described as follows: Inhibition of BRAF V600E mutant in human A375 cells assessed as decrease in MEK1/2 phosphorylation up to 0.3 uM after 30 mins by Western blot analysis. Type of data set: cell-based. On the technique in general: A western blot detects proteins with antibodies after separation by electrophoresis.

In data set [15] the test system is A-375. Description: Antitumor activity against human A375 cells xenografted in nude mouse assessed as tumor weight at 5 mg/kg, ip administered every second day for 14 days and measured on day 15. It is filed as functional. An outline of the steps:
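A375 cells, 3 × 10⁶ in 0.1 mL cold PBS, injected subcutaneously into right flank of nude mice. Treatment began when tumors reached ~100 mm³; mice randomized, 5 per group. Compound suspended in olive oil, given intraperitoneally every second day for 14 days. Body weight recorded every two days; tumors excised and weighed on day 15.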

For data set [16], the system named is Mus musculus. The data set is described as follows: Toxicity in nude mouse xenografted with human A375 cells assessed as body weight loss at 5 mg/kg, ip administered every second day for 14 days and measured every 2 days. Type of data set: organism-based. Conditions: in vivo. The gist of the method: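 Nude mice bearing subcutaneous right-flank A375 xenografts (3×10⁶ cells in cold PBS) were randomized into groups of 5 at about 100 mm³. Compounds were suspended in olive oil and given intraperitoneally every second day for 14 days. Body weight was recorded every two days.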
(In general: Xenograft models place foreign cells or tissue in a host animal.)

Chain of Serine/threonine-protein kinase B-raf (Homo sapiens, UniProt P15056) (P15056 whole entry): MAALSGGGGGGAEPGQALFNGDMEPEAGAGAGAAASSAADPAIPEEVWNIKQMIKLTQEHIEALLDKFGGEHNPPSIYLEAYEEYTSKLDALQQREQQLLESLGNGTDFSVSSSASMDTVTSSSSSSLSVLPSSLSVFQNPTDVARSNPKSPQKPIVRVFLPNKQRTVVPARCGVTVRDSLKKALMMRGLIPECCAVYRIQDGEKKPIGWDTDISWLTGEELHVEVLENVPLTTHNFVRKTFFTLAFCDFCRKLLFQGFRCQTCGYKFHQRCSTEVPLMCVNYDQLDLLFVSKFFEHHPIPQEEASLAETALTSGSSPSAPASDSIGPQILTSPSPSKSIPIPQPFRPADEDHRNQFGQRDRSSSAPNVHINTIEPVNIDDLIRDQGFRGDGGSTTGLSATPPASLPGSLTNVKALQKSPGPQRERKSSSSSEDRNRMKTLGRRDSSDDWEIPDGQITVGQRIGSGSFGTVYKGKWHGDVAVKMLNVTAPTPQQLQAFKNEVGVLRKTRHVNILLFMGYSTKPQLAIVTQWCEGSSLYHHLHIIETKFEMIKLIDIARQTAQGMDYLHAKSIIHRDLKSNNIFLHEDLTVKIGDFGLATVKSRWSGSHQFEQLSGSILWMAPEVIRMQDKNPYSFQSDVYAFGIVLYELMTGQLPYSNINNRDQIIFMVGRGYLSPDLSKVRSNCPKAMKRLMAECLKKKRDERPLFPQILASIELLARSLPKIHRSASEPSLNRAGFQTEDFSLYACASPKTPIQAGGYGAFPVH
Chain of RAF proto-oncogene serine/threonine-protein kinase (P04049 whole entry Y340D/Y341D, the tested form may be a part): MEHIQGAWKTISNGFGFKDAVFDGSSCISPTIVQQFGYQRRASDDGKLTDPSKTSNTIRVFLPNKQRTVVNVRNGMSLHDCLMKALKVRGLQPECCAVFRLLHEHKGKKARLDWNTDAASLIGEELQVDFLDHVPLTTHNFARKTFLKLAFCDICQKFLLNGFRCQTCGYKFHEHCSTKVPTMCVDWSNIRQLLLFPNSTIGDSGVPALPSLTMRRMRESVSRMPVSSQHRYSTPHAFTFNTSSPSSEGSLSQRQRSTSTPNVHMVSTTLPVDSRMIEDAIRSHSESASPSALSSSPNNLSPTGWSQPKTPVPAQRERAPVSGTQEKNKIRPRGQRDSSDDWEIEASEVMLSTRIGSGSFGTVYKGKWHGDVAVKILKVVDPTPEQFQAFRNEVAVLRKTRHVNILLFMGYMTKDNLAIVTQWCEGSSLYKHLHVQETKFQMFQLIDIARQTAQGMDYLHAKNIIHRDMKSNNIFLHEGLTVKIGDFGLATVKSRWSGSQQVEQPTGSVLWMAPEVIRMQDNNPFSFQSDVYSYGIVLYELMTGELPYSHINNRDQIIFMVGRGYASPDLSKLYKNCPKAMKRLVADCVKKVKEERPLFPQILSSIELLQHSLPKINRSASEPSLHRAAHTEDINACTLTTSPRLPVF
Chain of Mitogen-activated protein kinase 14 (Q16539 whole entry): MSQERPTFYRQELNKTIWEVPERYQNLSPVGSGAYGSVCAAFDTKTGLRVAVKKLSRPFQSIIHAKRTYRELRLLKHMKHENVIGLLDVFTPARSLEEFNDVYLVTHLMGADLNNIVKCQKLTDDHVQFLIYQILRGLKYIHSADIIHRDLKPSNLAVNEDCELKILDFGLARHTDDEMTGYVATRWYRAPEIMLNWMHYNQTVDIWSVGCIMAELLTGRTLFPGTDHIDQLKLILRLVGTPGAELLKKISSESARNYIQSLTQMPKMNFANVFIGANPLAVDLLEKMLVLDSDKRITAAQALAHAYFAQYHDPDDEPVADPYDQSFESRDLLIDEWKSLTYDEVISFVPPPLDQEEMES
Chain of Serine/threonine-protein kinase B-raf (Homo sapiens), P15056 [V600E] (P15056 whole entry V600E): as the sequence (P15056 whole entry) above, with V600E counted along it

In the case of `Cc1ccc(C2=NN(C(=S)Nc3ccccc3)C(c3ccc4c(c3)OCCO4)C2)cc1C` (stereo not given), the negative-log IC50 (pIC50) (in general, the IC50 on a negative log10 scale, so that one unit is a factor of ten) is 4.41 in [1] and 4.31 in [2]. In addition, the GI50 (usually the concentration at which growth is held to half of that of the control) is 61.3 µM in data set [3]; 70.5 µM in [4]; 148 µM in [5]; 133 µM in [6]; 144 µM in data set [7].

With `S=C(Nc1ccccc1)N1N=C(c2ccccc2Br)CC1c1ccc2c(c1)OCCO2` (stereo not given), the pIC50 in data set [1] is less than 3.70; in data set [2], 3.91. Moreover, the GI50 in data set [3] was greater than 200 µM; in data set [4] it was greater than 200 µM; in data set [5] it was greater than 200 µM; in data set [6], greater than 200 µM; in data set [7], 195 µM.

Turning to `Cc1ccc(C2=NN(C(=S)Nc3ccccc3)C(c3ccc4c(c3)OCCO4)C2)cc1` (stereo not given), the pIC50 in [1] is 5.37; in data set [2], less than 3.70. The GI50 is 6.32 µM in [3]; 10.3 µM in data set [4]; greater than 200 µM in [5]; 19.5 µM in [6]; greater than 200 µM in data set [7].

On to `S=C(Nc1ccccc1)N1N=C(c2cccc(Cl)c2)CC1c1ccc2c(c1)OCCO2` (stereo not given), for which the pIC50 in data set [1] was less than 3.70; in data set [2] it was 4.02. The 50% growth inhibitory concentration (GI50) in data set [3] was greater than 200 µM; in data set [4], greater than 200 µM; in data set [5] it was 153 µM; in [6], greater than 200 µM; in data set [7] it was 138 µM.

In the case of `Fc1ccc(C2=NN(C(=S)Nc3ccccc3)C(c3ccc4c(c3)OCCO4)C2)cc1` (stereo not given), the results for the pIC50 in [1] and in data set [2] were 4.95 and 4.64, respectively. The GI50 amounted to 15.7 µM in data set [3]; 22.5 µM in data set [4]; 65.3 µM in [5]; 37.6 µM in [6]; 61.2 µM in data set [7].

For `S=C(Nc1ccccc1)N1N=C(c2ccc(Br)cc2)CC1c1ccc2c(c1)OCCO2` (stereo not given), the pIC50 in data set [1] was 7.30; in [2], 4.73; in data set [8], 4.75; in data set [12], 4.03; in [13] it was less than 3.70. Further, the GI50 is 0.47 µM in data set [3]; 0.87 µM in [4]; 37.5 µM in [5]; 2.58 µM in data set [6]; 32.1 µM in data set [7]. The GI50 at 48 h in data set [9] worked out at 152 µM; in data set [10], 188 µM. For the same compound, the 50% inhibitory concentration (IC50) (commonly the concentration that gives 50% inhibition) in data set [11] came to 188 µM.

As to `S=C(Nc1ccccc1)N1N=C(c2ccccc2)CC1c1ccc2c(c1)OCCO2` (stereo not given), the results for the pIC50 in data set [1] and in [2] were 6.09 and 4.67, respectively. Further, the GI50 in data set [3] is 1.85 µM; in data set [4], 3.18 µM; in data set [5], 58.5 µM; in [6] it was 6.63 µM; in data set [7], 57.6 µM.

Consider `O=[N+]([O-])c1ccc(C2=NN(C(=S)Nc3ccccc3)C(c3ccc4c(c3)OCCO4)C2)cc1` (stereo not given), for which the results for the pIC50 in data set [1] and in [2] were 4.24 and less than 3.70, respectively. In addition, the GI50 in data set [3] was 78.1 µM; in [4], 105 µM; in data set [5] it was greater than 200 µM; in [6], 153 µM; in data set [7] it was greater than 200 µM.

Consider `CSc1ccc(C2=NN(C(=S)Nc3ccccc3)C(c3ccc4c(c3)OCCO4)C2)cc1` (stereo not given), for which the pIC50 is 4.07 in data set [1] and 3.81 in data set [2]. In addition, the 50% growth inhibitory concentration (GI50) in [3] was 159 µM; in data set [4] it was 197 µM; in data set [5], 187 µM; in [6], greater than 200 µM; in data set [7], 193 µM.

As to `S=C(Nc1ccccc1)N1N=C(c2ccc(Cl)cc2)CC1c1ccc2c(c1)OCCO2` (stereo not given), the values for the pIC50 in data set [1] and in [2] were 3.87 and less than 3.70, respectively. The GI50 in data set [3] is 195 µM; in data set [4], greater than 200 µM; in data set [5] it was greater than 200 µM; in data set [6], 187 µM; in data set [7] it was greater than 200 µM.

As to `S=C(Nc1ccccc1)N1N=C(c2ccc(Cl)c(Cl)c2)CC1c1ccc2c(c1)OCCO2` (stereo not given), the pIC50 in data set [1] was 4.51; in data set [2], 4.41. Further, the GI50 in [3] is 41.9 µM; in data set [4], 58.7 µM; in data set [5], 122 µM; in data set [6], 95.3 µM; in data set [7], 125 µM.

As to `S=C(Nc1ccccc1)N1N=C(c2cccs2)CC1c1ccc2c(c1)OCCO2` (stereo not given), the results for the pIC50 in data set [1] and in data set [2] were 4.11 and 5.28, respectively. Besides, the GI50 in data set [3] was determined as 121 µM; in data set [4], 154 µM; in data set [5], 7.96 µM; in [6], 188 µM; in data set [7] it was 8.19 µM.

Take `S=C(Nc1ccccc1)N1N=C(c2ccc(OCc3ccccc3)cc2)CC1c1ccc2c(c1)OCCO2` (stereo not given): the pIC50 was 8.00 in data set [1]; 5.28 in data set [2]; 5.50 in data set [8]; 4.05 in [12]; less than 3.70 in data set [13]. The GI50 in data set [3] was 0.35 µM; in data set [4], 0.42 µM; in data set [5] it was 8.23 µM; in data set [6], 0.86 µM; in data set [7], 8.53 µM. For the same compound, the GI50 at 48 h was 175 µM in data set [9] and greater than 200 µM in data set [10]. This compound displayed an IC50 in data set [11] of 176 µM. Besides, in [14], the inhibition result was “Active”.

Turning to `FC(F)(F)c1ccc(C2=NN(C(=S)Nc3ccccc3)C(c3ccc4c(c3)OCCO4)C2)cc1` (stereo not given), the pIC50 in [1] was 4.53; in data set [2] it was 4.45. The GI50 in [3] stood at 43.5 µM; in data set [4] it was 52.4 µM; in data set [5], 123 µM; in data set [6] it was 97.5 µM; in [7] it was 112 µM.

For `COc1ccccc1C1=NN(C(=S)Nc2ccccc2)C(c2ccc3c(c2)OCCO3)C1` (stereo not given), the pIC50 in [1] is 4.92; in [2], less than 3.70. Moreover, the GI50 in [3] is 20.3 µM; in data set [4], 25.8 µM; in data set [5], greater than 200 µM; in [6], 30.5 µM; in data set [7], greater than 200 µM.

Take `CCCS(=O)(=O)Nc1ccc(F)c(C(=O)c2c[nH]c3ncc(-c4ccc(Cl)cc4)cc23)c1F` [VEMURAFENIB]: the GI50 in data set [3] turned out to be 0.95 µM; in data set [4], 0.21 µM; in [5], 20.8 µM; in data set [6], 1.88 µM; in [7] it was 25.2 µM. The Activity in data set [15] is listed as 0.41 g; in data set [16], “Non-Toxic”.
